The values that follow come from ChEMBL document CHEMBL1949532, “Novel dendrimeric lipopeptides with antifungal activity” (Bioorg Med Chem Lett, 2012).

In data set [1] the test system is Escherichia coli. Briefly: Antibacterial activity against Escherichia coli ATCC 25922 after 18 to 24 hrs by serial broth microdilution susceptibility test. The data set is classed as functional. An outline of the steps:
(§1)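 MIC determined by serial microdilution in microplates. Candida inocula were prepared in L-glutamine-deficient RPMI-1640 medium.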
A general note: Dilution methods test growth across graded concentrations, often in twofold steps.

A further data set has as its system Candida parapsilosis. Briefly: Antifungal activity against Candida parapsilosis ATCC 22019 after 24 to 48 hrs by serial broth microdilution susceptibility test. The data set is classed as functional. The note with it: Lodderomyces parapsilosis. An outline of the steps: as §1
Data set [2] in a line: Toxicity in human erythrocytes assessed as hemolysis at above MIC after 30 mins by spectrophotometry. In kind it is cell-based. The note with it: erythrocyte, 0.5 h. An outline of the steps:
(§2)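 Human erythrocytes suspended in PBS were exposed to lipopeptides at 0.001–0.4 mmol/l and hemolysis was measured.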

For the next data set, the system named is Pichia kudriavzevii. Briefly: Antifungal activity against Candida krusei ATCC 6258 after 24 to 48 hrs by serial broth microdilution susceptibility test. The data set is classed as functional. An outline of the steps:
as §1

Data set [3] relates to Escherichia coli. Put plainly: Antibacterial activity against Escherichia coli ATCC BAA-198 after 18 to 24 hrs by serial broth microdilution susceptibility test. In kind it is functional. In short, it runs like this:
as §1

A short description of data set [4]: (§3) Inhibition of beta (1,3) glucan synthase in Candida albicans cell membrane using UDP-Glc as substrate assessed as aniline blue-glucan complex formation by microtiter-based fluorescence method. An outline of the steps: (§4)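 β(1,3)-glucan synthase in the membrane fraction of C. albicans was assayed by a microtiter-based fluorescence method across a concentration range. Values are means of three independent experiments (SD); IC50 was determined.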

Data set [5] concerns Staphylococcus aureus. Briefly: Antibacterial activity against Staphylococcus aureus ATCC 43300 after 18 to 24 hrs by serial broth microdilution susceptibility test. In kind it is functional. An outline of the steps: as §1
A further data set deals with Pseudomonas aeruginosa. Briefly: Antibacterial activity against Pseudomonas aeruginosa ATCC 27853 after 18 to 24 hrs by serial broth microdilution susceptibility test. The data set is classed as functional. An outline of the steps: as §1
The test system of data set [6] is Staphylococcus aureus. Put plainly: Antibacterial activity against Staphylococcus aureus ATCC 25923 after 18 to 24 hrs by serial broth microdilution susceptibility test. The data set is classed as functional. An outline of the steps: as §1
Data set [7] relates to Candida albicans. Briefly: Antifungal activity against Candida albicans ATCC 10231 assessed as massive destruction of cell surface at 64 uM after 2 hrs by scanning electron microscopy. In kind it is functional, organism-based.
Data set [8] has as its system Candida albicans. Briefly: Antifungal activity against Candida albicans ATCC 10231 assessed as leakage of intracellular contents at 4 uM after 2 hrs by scanning electron microscopy. The data set is classed as functional, organism-based.
The test system of data set [9] is Klebsiella pneumoniae subsp. pneumoniae. Put plainly: Antibacterial activity against Klebsiella pneumoniae subsp. pneumoniae ATCC 13882 after 18 to 24 hrs by serial broth microdilution susceptibility test. The data set is classed as functional. In short, it runs like this: as §1
Data set [10] is described as follows: Toxicity in human erythrocytes suspended in L-glutamine deficient RPMI-1640 assessed as hemolysis after 30 mins by spectrophotometry relative to human erythrocytes suspended in PBS buffer. The note with it: erythrocyte, 0.5 h. The data set is classed as cell-based. In short, it runs like this: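 Hemolysis was measured for human erythrocytes resuspended in L-glutamine-deficient RPMI-1640 (the Candida MIC medium) and compared with erythrocytes suspended in PBS.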

The next data set deals with Acinetobacter baumannii. Put plainly: Antibacterial activity against Acinetobacter baumannii ATCC 19606 after 18 to 24 hrs by serial broth microdilution susceptibility test. The data set is classed as functional. The settings on record: ATCC 19606 = CIP 70.34 = JCM 6841. An outline of the steps: as §1
Data set [11] deals with Candida albicans. Briefly: Antifungal activity against Candida albicans ATCC 10231 assessed as alteration in cell envelope at 4 uM after 2 hrs by scanning electron microscopy. In kind it is functional, organism-based.
Data set [12] concerns Candida albicans. Put plainly: Antifungal activity against Candida albicans ATCC 90028 after 24 to 48 hrs by serial broth microdilution susceptibility test. In kind it is functional. In short, it runs like this:
as §1

Data set [13] has as its system Bordetella bronchiseptica. Briefly: Antibacterial activity against Bordetella bronchiseptica ATCC 4617 after 18 to 24 hrs by serial broth microdilution susceptibility test. The data set is classed as functional. An outline of the steps:
as §1

For data set [14], the system named is Candida albicans. Briefly: Antifungal activity against Candida albicans ATCC 10231 assessed as increase in intracellular potassium release after 30 mins. The data set is classed as functional, organism-based. An outline of the steps: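 Efflux of K+ from C. albicans cells was monitored continuously with a potassium-selective electrode. Release was expressed relative to a positive control, and EK50 was taken as the concentration releasing 50% of intracellular potassium.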

Data set [15] has as its system Candida albicans. Briefly: Antifungal activity against Candida albicans ATCC 10231 assessed as pseudohyphae formation at 14 uM after 6 hrs by calcofluor white and aniline blue staining-based fluorescence microscopy. In kind it is functional, organism-based. In short, it runs like this: (§5)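 C. albicans ATCC 10231 yeast cells were incubated with compound for 6 h, at up to 2×MIC. Chitin was stained with Calcofluor White and glucan with Aniline Blue, then cells were examined by fluorescence microscopy against untreated controls.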

A short description of data set [16]: Toxicity in human erythrocytes assessed as hemolysis at 100 uM after 30 mins by spectrophotometry. The data set is classed as cell-based, Erythrocyte. The note with it: read-out: Activity. An outline of the steps:
as §2

Data set [17] relates to Candida albicans. The description is as §3. In short, it runs like this: as §4
The test system of data set [18] is Candida albicans. Briefly: Antifungal activity against Candida albicans ATCC 10231 assessed as loss of integrity at 10 uM after 2 hrs by scanning electron microscopy. In kind it is functional, organism-based.
Data set [19] has as its system Candida albicans. Put plainly: Antifungal activity against Candida albicans ATCC 10231 assessed as morphological changes at < 7 uM after 6 hrs by calcofluor white and aniline blue staining-based fluorescence microscopy. The data set is classed as functional, organism-based. An outline of the steps: as §5
Data set [20] in a line: Toxicity in human erythrocytes assessed as hemolysis at 300 uM after 30 mins by spectrophotometry. The data set is classed as cell-based, Erythrocyte. The note with it: read-out: Activity. An outline of the steps:
as §2

Data set [21] is described as follows: Toxicity in human erythrocytes assessed as hemolysis at 50 uM after 30 mins by spectrophotometry. The data set is classed as cell-based, Erythrocyte. The note with it: read-out: Activity. An outline of the steps: as §2

In brackets after ≈: the same amount, converted by molar mass. Activity calls are given as the source filed them. The calls are words filed in the database; no cut-off is given here. Starred links: 1 amine or outer side, 2 acyl side, 3 side chain; linkers in the order of their positions; H or OH if unused. Residues, ends and D or L forms follow the SMILES beside them. Groups on a side chain read outwards from the residue. *: point of attachment. εLys = N[C@@H](CCCCN[*:1])C(=O)[*:2]; ClZ = O=C(OCc1ccccc1Cl)*

The MIC is the least concentration at which growth counts as inhibited. Higher therefore signals weaker potency. What is called IC50 is the concentration at which inhibition is half-maximal. `CCCCCCCCCCCCNC(=O)[C@H](Cc1ccccc1)NC(=O)[C@H](CCCCNC(=O)[C@H](CCCCN)NC(=O)OCc1ccccc1)NC(=O)[C@H](CCCCN)NC(=O)OCc1ccccc1.Cl.Cl`: the minimal inhibitory concentration (MIC) against Escherichia coli [1] came out at 30 µM; in the data set on Candida parapsilosis it was 8 µM; in the data set on Pichia kudriavzevii, 8 µM; in the data set with Escherichia coli [3], 8 µM; against Staphylococcus aureus [5], 8 µM; in the data set on Pseudomonas aeruginosa it was 64 µM. The minimal inhibitory concentration (MIC) against Staphylococcus aureus [6] was determined as 15 µM; in data set [9], 121 µM; against Acinetobacter baumannii, 121 µM; in the data set on Candida albicans [12], 8 µM; in data set [13], 7 µM. Also, the results for the Activity entry in data set [2] and in data set [10] were “Toxic” and “Non-toxic”, respectively. In addition, in data set [4], the IC50 was 50 µM. Moreover, the result with Candida albicans [7], in the data set on Candida albicans [8] and with Candida albicans [11] was Active.
Consider `CCCCCCCCCCCCNC(=O)[C@H](Cc1ccccc1)NC(=O)[C@H](CCCCNC(=O)[C@@H](N)CCCCN)NC(=O)[C@@H](N)CCCCN.Cl.Cl.Cl.Cl`, for which the minimal inhibitory concentration (MIC) was found to be 32 µM with Escherichia coli [1]; 4 µM against Candida parapsilosis; 4 µM against Pichia kudriavzevii; 64 µM against Escherichia coli [3]; 4 µM in the data set with Staphylococcus aureus [5]; 64 µM against Pseudomonas aeruginosa. The MIC was 8 µM in the data set with Staphylococcus aureus [6]; > 256 µM in [9]; > 256 µM with Acinetobacter baumannii; 16 µM against Candida albicans [12]; 8 µM in data set [13]. The Activity result in data set [2] is on record as “Toxic”; in data set [10] it was “Non-toxic”.
With `NC(=O)[C@H](Cc1ccccc1)NC(=O)[C@H](CCCCNC(=O)[C@@H](N)CCCCNC(=O)OCc1ccccc1Cl)NC(=O)[C@@H](N)CCCCNC(=O)OCc1ccccc1Cl` (H-Lys(ClZ)-Lys([εLys-ClZ])-Phe-NH2), the MIC stood at 33 µM (≈ 29.2 µg/mL) against Escherichia coli [1]; 33 µM (≈ 29.2 µg/mL) in the data set on Candida parapsilosis; 33 µM (≈ 29.2 µg/mL) against Pichia kudriavzevii; 16 µM (≈ 14.2 µg/mL) in the data set with Escherichia coli [3]; 17 µM (≈ 15.1 µg/mL) in the data set on Staphylococcus aureus [5]; 67 µM (≈ 59.4 µg/mL) in the data set with Pseudomonas aeruginosa. The MIC with Staphylococcus aureus [6] was 33 µM (≈ 29.2 µg/mL); in [9], 34 µM (≈ 30.1 µg/mL); with Acinetobacter baumannii it was 67 µM (≈ 59.4 µg/mL); with Candida albicans [12], 33 µM (≈ 29.2 µg/mL); in [13] it was 8 µM (≈ 7.09 µg/mL).
By EC50 is commonly meant the concentration that produces a half-maximal response. As for NYSTATIN, in the data set on Candida albicans [14], the concentration giving a half-maximal response (EC50) was determined as 2.4 µM.
With `CCCCCCCCCCCCNC(=O)[C@H](Cc1ccccc1)NC(=O)[C@H](CCCCNC(=O)[C@@H](N)CCCCNC(=O)OCc1ccccc1Cl)NC(=O)[C@@H](N)CCCCNC(=O)OCc1ccccc1Cl.Cl.Cl`, the outcome with Candida albicans [15], in the data set with Candida albicans [8], in the data set on Candida albicans [18] and with Candida albicans [11] was Active. Besides, the minimum inhibitory concentration (MIC) in the data set with Escherichia coli [1] was 56 µM; in the data set with Candida parapsilosis, 7 µM; in the data set on Pichia kudriavzevii, 7 µM; against Escherichia coli [3], 64 µM; with Staphylococcus aureus [5], 28 µM; against Pseudomonas aeruginosa it was 114 µM. Moreover, the MIC with Staphylococcus aureus [6] came out at 28 µM; in data set [9] it was 114 µM; in the data set with Acinetobacter baumannii it was 114 µM; in the data set with Candida albicans [12], 7 µM; in data set [13], 14 µM. In addition, in data set [16], the hemolysis at 0.5 h, 100 µM was determined as 10%. For the same molecule, the half-inhibitory concentration (IC50) in data set [4] was 51 µM. Further, the inhibition result with Candida albicans [17] is “Dose-dependent effect”. For the same molecule, the figures for the Activity entry (with Candida albicans [14]; in [10]) were “Dose-dependent effect” and “Toxic”, respectively. The EC50 with Candida albicans [14] (Candida albicans, ATCC 10231, 0.5 h) stood at 13 µM. In the data set with Candida albicans [19], the result was inactive.
Turning to `CCCCCCCCNC(=O)[C@H](Cc1ccccc1)NC(=O)[C@H](CCCCNC(=O)[C@@H](N)CCCCN)NC(=O)[C@@H](N)CCCCN`, the MIC against Escherichia coli [1] is > 256 µM; in the data set with Candida parapsilosis, 64 µM (≈ 42.3 µg/mL); against Pichia kudriavzevii it was 128 µM (≈ 84.6 µg/mL); with Escherichia coli [3], > 256 µM; against Staphylococcus aureus [5] it was 128 µM (≈ 84.6 µg/mL); in the data set on Pseudomonas aeruginosa, > 256 µM. In addition, the MIC was 128 µM (≈ 84.6 µg/mL) with Staphylococcus aureus [6]; > 256 µM in data set [9]; > 256 µM in the data set with Acinetobacter baumannii; 256 µM (≈ 169 µg/mL) against Candida albicans [12]; 32 µM (≈ 21.2 µg/mL) in data set [13]. Also, in data set [20], the hemolysis at 0.5 h, 300 µM was found to be 10%.
With `CCCCCCCCNC(=O)[C@H](Cc1ccccc1)NC(=O)[C@H](CCCCNC(=O)[C@H](CCCCN)NC(=O)OCc1ccccc1)NC(=O)[C@H](CCCCN)NC(=O)OCc1ccccc1`, the MIC in the data set with Escherichia coli [1] was determined as 30 µM (≈ 27.9 µg/mL); in the data set on Candida parapsilosis, 16 µM (≈ 14.9 µg/mL); against Pichia kudriavzevii it was 16 µM (≈ 14.9 µg/mL); with Escherichia coli [3], 8 µM (≈ 7.43 µg/mL); against Staphylococcus aureus [5], 16 µM (≈ 14.9 µg/mL); with Pseudomonas aeruginosa, 32 µM (≈ 29.7 µg/mL). For the same molecule, the MIC came to 32 µM (≈ 29.7 µg/mL) against Staphylococcus aureus [6]; 128 µM (≈ 119 µg/mL) in data set [9]; 128 µM (≈ 119 µg/mL) in the data set on Acinetobacter baumannii; 32 µM (≈ 29.7 µg/mL) against Candida albicans [12]; 8 µM (≈ 7.43 µg/mL) in data set [13]. Also, the hemolysis at 0.5 h, 50 µM in [21] stood at 10%.
